The source of these data is PubChem BioAssay.

SMILES strings stand for the structures. The source made the active and inactive calls.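 Rule for the calls, unless noted: active = inhibition above 20% together with a positive visual image hit; inconclusive = visual image hit but inhibition not above 20%; inactive = no visual image hit.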

Assay [1] is described as follows: inhibitors of TNFa-induced NFkB p65 translocation, primary screen, imaging, HUVEC, MLSMR starter and 10KST1 sets (AID 438).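 For inhibition: signal is the nuclear over cytoplasmic p65 intensity ratio per well.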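 Note: compound added about 3h40 before a 20 min TNFalpha stimulation.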 Conditions: HUVEC TNFa-induced p65 nuclear translocation; cell count: measured here: nuclei count (cytotoxicity indicator), at 2.08 µM; inhibition: at 2 µM, stronger effect = higher value, 0% TNFa-plus-vehicle, 100% no-TNFa wells.
The nature of assay [2]: inhibitors of E-selectin induction by TNFa, primary screen, imaging, HUVEC, immunofluorescence, MLSMR starter and 10KST1 sets (AID 487;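 active = visually confirmed hit in the image check and inhibition above 20%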;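 for inhibition: signal is fraction of cell area covered by stained E-selectin grains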;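 for nuclei count: 100% = median nuclei count of all wells on the same plate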). The note with it: HUVEC TNFalpha-induced E-selectin immunofluorescence imaging, at 2 µM; inhibition: stronger effect = higher value; nuclei count: measured here: cell number, toxicity.
A short description of assay [3]: DUSP6 inhibitors restoring Erk phosphorylation by chemical complementation, primary imaging in DUSP6-transfected HeLa (AID 609;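 active = compounds giving at least 50% inhibition in the cell-based MKP-3 phosphatase rescue imaging test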;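 for inhibition: phospho-Erk level distribution per well compared with pooled transfected vehicle control wells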). The note with it: HeLa MKP-3 transfected, phospho-Erk imaging KS statistic, at 10 µM, cells stimulated with TPA for 15 min.
Assay [4] concerns the target Dual specificity protein phosphatase 6 (Homo sapiens) (UniProt Q16828). The description is as above. The note with it: HeLa MKP-3 transfected, phospho-Erk imaging KS statistic; at 10 µM; stronger effect = higher value; cells stimulated with TPA for 15 min.
Assay [5] addresses Voltage-gated potassium channel subunit beta-2 (Rattus norvegicus) (UniProt P62483). The experiment in a line: KvBeta enzyme negative modulators, primary screen, biochemical, NADPH fluorescence (AID 622;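 active = fluorescence slope higher than the sample average by over 3 SD, cut at about -0.22 in these data, passing the limit was not always enough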;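 note: slope of raw intensity against log time taken from 70 to 1610 s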). Conditions: recombinant KvBeta, 4-cyanobenzaldehyde reduction, at 10 µM, stronger effect = higher value.
Assay [6] shares this target. The experiment in a line: KvBeta positive modulators, primary screen, biochemical, NADPH fluorescence (AID 623;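 active = NADPH fluorescence slope more negative than the mean of all samples by about 3 SD, 99.7% confidence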;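 note: fluorescence intensity change per second fitted from 20 to 320 s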). The note with it: Recombinant KvBeta, NADPH fluorescence decrease slope, 10 min; at 10 µM; stronger effect = lower value.
Assay [7] addresses Muscarinic acetylcholine receptor M4 (Homo sapiens) (UniProt P08173). In words: compounds altering M4/GIRK thallium flux, either direction, primary screen, M4 allosteric agonist project, cell-based, HEK293 M4/GIRK, BTC-AM (AID 625;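 active = fluorescence slope after compound addition differing from the mean of all tested samples at 99.7% confidence, mostly higher but some lower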;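 note: thallium influx through GIRK channels coupled to M4 in HEK293 cells with BTC-AM dye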). The note with it: at 10 µM, actives lie on both sides. In short, it runs like this: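 Material: HEK293 cells with M4 receptor and GIRK channels; Times: cells overnight at 37 °C, BTC-AM loading 1 h, reads 2 min total; Technique: kinetic BTC-AM fluorescence sampled at 1 Hz, 10 s pre-addition baseline; Read-out basis: slope over 15–24 s of trace normalized to starting intensity; Controls: carbachol positive, DMSO negative.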

A short description of assay [8]: inhibitors of larval lipid processing in zebrafish, primary screen, whole organism, PED6 fluorescence, gall bladder and intestine (AID 686;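 active = a full or partial loss of lipid-probe fluorescence in the fish gall bladder, intestine or both, judged by eye; inactive = no fluorescence loss, or compound toxic to the fish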;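 note: larvae 5 to 7 days old with five fish per well; signal comes from phospholipase A2 cleavage of quenched PED6 carried via bile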). The note with it: Zebrafish larvae PED6 lipid processing, fluorescence scoring; screened at 20 µM (by protocol). In short, it runs like this: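 Incubation: overnight exposure of larvae to compound plus PED6 / Test system: live zebrafish larvae aged 5-7 days, whole organism / Amount: 5 larvae per well / Read-out basis: visual per-well fluorescence inhibition score / Signal: visual fluorescence microscopy scoring of gall bladder, gut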

Assay [9] is described as follows: inhibitors of Chlamydomonas gravitaxis, primary screen, whole organism, Chlamydomonas reinhardtii, WT vs cilia-less mutant, absorbance, 96-well (AID 463189;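 active = inhibition at or above 50% relative to wild type and mutant plate controls; inactive = inhibition below 50%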;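 note: 0% = wild type cc124 cells in DMSO and 100% = ciliumless bld1 mutant cells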). The note with it: OD600 absorbance, 2 days, at 10 µM, stronger effect = higher value.
[10] abbreviates: measured here: cell density z-score.
The mark [11] stands for this setting: measured here: nuclear c-Myc green intensity z-score.
Setting [12] is: measured here: nuclear pErk red intensity z-score, stronger effect = higher value.

For orientation: inhibition means the drop in the measured response relative to a control, in per cent.

Muscarinic acetylcholine receptor M4 (Homo sapiens), sequence (P08173 whole entry, looked up): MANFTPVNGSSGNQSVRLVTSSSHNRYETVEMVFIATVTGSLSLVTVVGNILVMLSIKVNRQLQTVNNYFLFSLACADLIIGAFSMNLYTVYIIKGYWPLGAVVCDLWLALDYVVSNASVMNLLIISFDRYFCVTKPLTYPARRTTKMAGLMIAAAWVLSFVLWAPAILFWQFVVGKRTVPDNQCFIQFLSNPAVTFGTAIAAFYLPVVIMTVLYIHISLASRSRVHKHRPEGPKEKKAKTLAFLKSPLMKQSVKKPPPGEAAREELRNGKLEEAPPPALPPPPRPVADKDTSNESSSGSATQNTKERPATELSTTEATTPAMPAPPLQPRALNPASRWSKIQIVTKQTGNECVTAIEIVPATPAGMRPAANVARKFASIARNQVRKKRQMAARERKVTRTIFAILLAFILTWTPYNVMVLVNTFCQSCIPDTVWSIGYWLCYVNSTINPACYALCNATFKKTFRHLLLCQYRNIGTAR
Dual specificity protein phosphatase 6 (Homo sapiens), sequence (Q16828 whole entry, looked up): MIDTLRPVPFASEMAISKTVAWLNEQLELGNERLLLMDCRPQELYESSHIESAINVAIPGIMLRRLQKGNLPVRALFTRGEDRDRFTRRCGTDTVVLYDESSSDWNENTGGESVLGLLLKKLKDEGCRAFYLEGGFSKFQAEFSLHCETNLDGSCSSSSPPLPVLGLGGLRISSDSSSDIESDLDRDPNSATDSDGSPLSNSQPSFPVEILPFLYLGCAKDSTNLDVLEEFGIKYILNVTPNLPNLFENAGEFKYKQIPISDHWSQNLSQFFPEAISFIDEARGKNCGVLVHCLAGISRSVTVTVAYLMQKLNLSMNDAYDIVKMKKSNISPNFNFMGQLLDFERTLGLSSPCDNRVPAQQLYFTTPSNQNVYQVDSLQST
Voltage-gated potassium channel subunit beta-2 (Rattus norvegicus), sequence (P62483 whole entry, looked up): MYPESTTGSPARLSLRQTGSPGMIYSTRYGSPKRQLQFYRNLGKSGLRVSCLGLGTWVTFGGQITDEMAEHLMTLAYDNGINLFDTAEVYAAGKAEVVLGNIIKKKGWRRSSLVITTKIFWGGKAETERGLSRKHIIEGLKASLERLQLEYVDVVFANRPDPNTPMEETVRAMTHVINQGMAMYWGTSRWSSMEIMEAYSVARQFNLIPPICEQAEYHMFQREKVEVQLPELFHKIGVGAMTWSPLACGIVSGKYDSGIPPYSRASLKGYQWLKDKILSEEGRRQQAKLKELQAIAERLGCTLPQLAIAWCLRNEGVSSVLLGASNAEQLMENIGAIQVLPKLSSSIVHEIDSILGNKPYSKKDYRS

Consider `COc1ccc(/C(O)=C2/C(=O)C(=O)N(CCCN(C)C)C2c2ccc(C)o2)cc1Cl` (stereo unspecified), for which the cell count in assay [1] came out at 709. Moreover, the inhibition is -8.3% (inactive) in assay [1], -108% (inactive) in assay [2], -6.48% (inactive) in assay [4] and 18.3% (inactive) in [9]. This compound also came in with a nuclei count in assay [2] of 146%. Further, the z-score is -0.0808 in [3] (setting [10]), -0.238 in assay [3] (setting [11]) and -0.0387 in [3] (setting [12]). Also, the fluorescence slope in [5] is -0.48 (inactive); in [7], 0.0051 (inactive). Further, in assay [6], the NADPH fluorescence slope is -4.6e-05 (inactive). The outcome in assay [8] was inactive.
Consider `Cc1ccc(CNC(=O)c2cc3c(=O)n4ccccc4nc3n(CC3CCCO3)c2=N)cc1` (stereo unspecified), for which the cell count in [1] is 542. For the same compound, the inhibition is -11.9% (inactive) in assay [1], -40.3% (inactive) in assay [2], 2.71% (inactive) in [4] and 32.5% (inactive) in assay [9]. Moreover, the nuclei count in [2] came to 93.4%. Moreover, the z-score in assay [3] (setting [10]) was -0.636; in assay [3] (setting [11]), 0.681; in assay [3] (setting [12]), -1.25. Also, the fluorescence slope in [5] is -0.331 (inactive); in [7], -0.000734 (active). For the same compound, the NADPH fluorescence slope in [6] is -2.1e-05 (inactive). In [8], the outcome was inactive.
Turning to `CC(C)(C)C1=Nn2c(nnc2C2CCCCC2)SC1`, in assay [1], the cell count was 802. Moreover, the inhibition in assay [1] is -5.9% (inactive); in assay [2] it was -150% (inactive); in [4], 2.46% (inactive); in assay [9] it was 3.81% (inactive). Also, the nuclei count in assay [2] was determined as 189%. The z-score in assay [3] (setting [10]) worked out at 0.781; in assay [3] (setting [11]), 1.46; in assay [3] (setting [12]) it was 0.611. For the same compound, the fluorescence slope in [5] is -0.452 (inactive); in assay [7], 0.00451 (inactive). For the same compound, the NADPH fluorescence slope in [6] was -7.5e-05 (inactive). The compound was called inactive in assay [8].
Regarding `Cn1c(N)c(C#N)c2c(c1=S)CSC(C)(C)C2`, in assay [1], the cell count was determined as 571. For the same compound, the inhibition is -20% (inactive) in assay [1], -64.2% (inactive) in assay [2], 25.8% (inactive) in assay [4] and 9.9% (inactive) in assay [9]. The compound further registered a nuclei count in assay [2] of 144%. Besides, the results for the z-score in assay [3] (setting [10]), in [3] (setting [11]) and in [3] (setting [12]) were 0.44, -1.23 and -1.03, respectively. The fluorescence slope in assay [5] is -0.446 (inactive); in assay [7], 0.00454 (inactive). Further, in [6], the NADPH fluorescence slope is -6.4e-06 (inactive). For the same compound, in [8], the compound was classed as inactive.
Consider `Cc1cccn2c(=O)c3cc(C(=O)NCc4cccnc4)c(=N)n(C)c3nc12`, for which the cell count in assay [1] amounted to 734. For the same compound, the inhibition in assay [1] is 7.8% (inactive); in [2], -3.9% (inactive); in [4] it was 7.83% (inactive); in assay [9], 2.07% (inactive). In assay [2], this compound showed a nuclei count of 154%. The z-score is -0.252 in assay [3] (setting [10]), 0.503 in [3] (setting [11]) and 1.16 in assay [3] (setting [12]). The figures for the fluorescence slope in assay [5] and in assay [7] were -0.403 (inactive) and 0.00535 (inactive), respectively. For the same compound, in [6], the NADPH fluorescence slope was -4.4e-05 (inactive). Besides, in assay [8], the outcome was inactive.
Regarding `COc1cc(S(=O)(=O)N2CCN(c3ccc(F)cc3)CC2)ccc1Cl`, the cell count in [1] turned out to be 609. In addition, the inhibition in [1] is -2.2% (inactive); in [2], -32.9% (inactive); in [4] it was -7.67% (inactive); in [9], -4.27% (inactive). Besides, the nuclei count in [2] came to 124%. In addition, the z-score was -0.486 in [3] (setting [10]), -0.838 in assay [3] (setting [11]) and 0.956 in assay [3] (setting [12]). The fluorescence slope in assay [5] is -0.449 (inactive); in assay [7] it was 0.00423 (inactive). The NADPH fluorescence slope in assay [6] was -4.1e-05 (inactive). For the same compound, in [8], the outcome was inactive.
For `CN(CCNC(=O)c1ccc(/C=N/O)nc1)Cc1ccccc1`, the cell count in assay [1] was 620. Moreover, the inhibition is -9.1% (inactive) in assay [1], -41% (inactive) in assay [2], 1.63% (inactive) in [4] and 1.08% (inactive) in assay [9]. Further, in assay [2], the nuclei count was 182%. Further, the z-score was -0.419 in [3] (setting [10]), -0.398 in assay [3] (setting [11]) and -0.0227 in [3] (setting [12]). Further, the figures for the fluorescence slope in assay [5] and in assay [7] were -0.479 (inactive) and 0.00471 (inactive), respectively. Also, in [6], the NADPH fluorescence slope is -5.2e-05 (inactive). Further, the call in assay [8] was inactive.
